# Screens deposited in PubChem BioAssay by several laboratories.
# Shown are actives, neighbours in structure and some others; about 2.1% of the full set was active somewhere.
# KLK7 zymogen act: proKLK7 (human) activation, primary screen; P49862; purified proKLK7, EDANS-DABCYL substrate fluorescence; 100% is mature enzyme control, 0% vehicle; activation, % at 7 µM; actives 0.9% (n = 370,000); AID 652039;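 active = activation above the mean of all tested compounds plus 3 SD, computed per campaign excluding outliers beyond control limits, cut at about 13% in these data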
# Runt-CBFb FRET: inhibitors of human RUNX1 Runt domain binding to CBFb. Q01196+Q13951. Cerulean-Runt/Venus-CBFb FRET ratio 530/480, 1 h. inhibition, % at 20 µM. actives 0.46% (n = 220,000);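 active = inhibition over about 50% at 20 µM in the single-dose screen, limit read from the data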
#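 Measured by: fluorescence energy transfer, 422 nm excitation, 530/480 nm emission; Assay system: Cerulean-Runt domain; Medium: Tris pH 7.5 buffer with BSA; Measure: loss of energy transfer signal; Controls: 5 µM unlabeled CBFb as full-inhibition high control; Incubation: protein complex preformed 1 h, compound exposure 1 h, room temperature, dark.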
# RanGTP-Impb inh: inhibitors of RanGTP-importin-beta interaction, primary screen, biochemical, FRET, CFP-Ran, YFP-importin-beta, homogeneous | inhibition, % (test concentration not listed) | cell-free CFP-Ran/YFP-importin-beta FRET ratio | AID 2216 | actives 1.1% (n = 300,000);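 active = more than half of the replicate wells show a fall in the fluorescence ratio signal beyond about 16%, limit read from the data, passing the limit was not always enough; inconclusive = exactly half of the replicate wells pass the set limit; inactive = fewer than half of replicates pass the limit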
# MEX-5 binding: C. elegans MEX-5 TCR-2 RNA binding activity; actives 0.38% (n = 300,000); MEX-5/FITC-TCR2 RNA binding, fluorescence polarization; hits give low values; activity score (negative = inhibition of binding), % at 10 µM; AID 1832;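 active = inhibition past about -25% in most replicates, and total fluorescence under double the plate's negative control median, limit read from the data; inconclusive = replicates evenly split on the limit, or fluorescence at least double controls; inactive = too little inhibition in most replicates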
# Target sequence (Q9XUB2 whole entry, looked up): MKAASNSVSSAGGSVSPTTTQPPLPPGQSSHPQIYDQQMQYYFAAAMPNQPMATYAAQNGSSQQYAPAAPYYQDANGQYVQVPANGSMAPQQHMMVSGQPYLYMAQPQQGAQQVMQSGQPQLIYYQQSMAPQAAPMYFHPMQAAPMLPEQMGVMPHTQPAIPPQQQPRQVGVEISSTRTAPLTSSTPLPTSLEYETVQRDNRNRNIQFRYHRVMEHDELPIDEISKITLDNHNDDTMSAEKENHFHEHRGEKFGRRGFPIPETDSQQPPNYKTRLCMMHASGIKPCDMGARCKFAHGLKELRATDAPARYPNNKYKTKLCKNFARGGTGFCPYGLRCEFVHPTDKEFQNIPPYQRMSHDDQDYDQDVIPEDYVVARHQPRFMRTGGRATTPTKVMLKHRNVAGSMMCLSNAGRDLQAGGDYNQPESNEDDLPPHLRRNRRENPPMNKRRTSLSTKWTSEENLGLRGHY
# Runt-SMMHC FRET: Runt domain-CBFb-SMMHC interaction inhibition; Q01196+Q13951; Cerulean-Runt/Venus-CBFb-SMMHC FRET ratio 530/480, 1 h; inhibition, % at 20 µM; actives 0.74% (n = 220,000);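 active = mean inhibition across duplicate retests at 20 µM reaching about 50%, limit read from the data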;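 note: inhibitors lower the FRET ratio by blocking Runt binding to CBFb-SMMHC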
# proKLK7 act conf: confirmation of human kallikrein-7 zymogen activators; shares compounds with KLK7 zymogen act; purified proKLK7, EDANS-DABCYL substrate fluorescence; scaled: vehicle 0, mature enzyme 100; activation, % at 7 µM; actives 68% (n = 3,200);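 active = activation, as change over the incubation, above the mean of all tested compounds plus 3 SD, cut at about 13% in these data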
# EDANS interfere: counter-screen for kallikrein-7 activators: EDANS-DABCYL optical interference | EDANS-DABCYL substrate fluorescence interference, no enzyme, 4 h; solvent 0%, active enzyme control 100% | actives 80% (n = 3,200) | activation, % at 7 µM | shares compounds with KLK7 zymogen act;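 active = activation above the all-compound mean plus 3 SD, ignoring values outside control-based bounds, cut at about 4.8% in these data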;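 note: value is the 4 h activation minus the activation read at time zero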
# EDANS interf: optically interferes with EDANS-DABCYL fluorescence, kallikrein-7 activator counter-screen | AID 720493 | EC50, µM | shares compounds with KLK7 zymogen act | actives 20% (n = 250) | EDANS-DABCYL peptide fluorescence interference, no enzyme;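 active = compounds that raise the fluorescence signal in this interference counterscreen, with EC50 at or below 10 µM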;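 note: intact quenched peptide substrate alone read at 355 nm excitation and 520 nm emission; signal is fluorescence gain from T0 to T4 after four hours at room temperature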
# Hits are given with their value; – = inactive; ? = inconclusive; · = no result shown.
SMILES,KLK7 zymogen act,Runt-CBFb FRET,RanGTP-Impb inh,MEX-5 binding,Runt-SMMHC FRET,proKLK7 act conf,EDANS interfere,others
CC(=O)Oc1ccc2c(C)cc(=O)[nH]c2c1,179,–,–,–,–,343,302,
CCOC(=O)COc1ccc(C(C)c2ccc(NC(=O)OC(C)(C)C)cc2)cc1 (centres undefined),–,·,·,·,·,·,·,
Nc1ccc(-c2nc3cc(N)ccc3s2)cc1,52,–,·,·,–,16,67,
COc1ccc(-c2nc(C#N)c(NCCN(C)C)o2)cc1,–,·,?,–,·,·,·,
CNC(=O)NC(=O)C(C)OC(=O)c1c2c(nc3ccccc13)/C(=C/c1cccs1)CC2 (centres undefined),50,–,–,–,–,85,73,
Cc1c(O)ccc(-c2[nH]ncc2-c2nc3ccccc3s2)c1O,–,–,–,–,–,·,·,
Cc1cc(-c2nc3ccccc3s2)ccc1N,41,·,·,·,·,–,–,
O=C(Nc1cccc(-c2nc3ccccc3s2)c1)c1cc(=O)c2ccccc2o1,–,–,–,–,–,·,·,
C[C@H](CO)N1C[C@H](C)[C@@H](CN(C)C(=O)Nc2ccc(F)cc2)Oc2ccc(NS(C)(=O)=O)cc2C1=O,–,·,·,·,·,·,·,
O=C1c2cccc3cccc(c23)C(=O)N1c1ccccc1Cl,46,·,–,–,·,26,22,
COc1ccc(-n2c(C)nnc2SCC(=O)N2CCOCC2)cc1,–,·,?,–,·,·,·,
N#Cc1ccccc1NC(=O)COC(=O)c1cccs1,–,·,·,·,·,·,·,
Cn1c(N)c(C(=O)COC(=O)c2cc(-c3ccco3)nc3ccccc23)c(=O)n(C)c1=O,–,–,–,–,–,·,·,
COc1ccccc1-n1ccnc(SCC(=O)NCCc2ccccc2)c1=O,–,·,–,–,·,·,·,
O=C(NCc1nnc(SCC(=O)N2CCCC2)o1)c1ccccc1F,62,–,–,–,–,–,–,
COc1ccc(/C=C2\SC(=S)N(CC(=O)OCC(=O)Nc3ccc([N+](=O)[O-])cc3OC)C2=O)cc1,–,–,·,·,–,·,·,
Cc1nc2c3ccccc3nc(NNC(=O)CCC(=O)NC3CCCC3)n2n1,–,–,–,–,–,·,·,
Cc1nc(C(F)(F)F)ccc1C(=O)N1CCC1(C)C(=O)NS(=O)(=O)c1ccc2c(c1)CCO2 (centres undefined),–,·,·,·,·,·,·,
Nc1ccc2ccc(N)cc2c1,–,·,·,·,·,·,·,
COc1ccccc1-c1c(C)oc2c(CN3CCCCC3C)c(O)ccc2c1=O (centres undefined),53,·,–,–,·,66,69,
Cc1ccc2cc(C#N)c(N3CCCN(C(=O)c4cnccn4)CC3)nc2c1,–,·,–,–,·,·,·,
CC(CC(=O)Nc1ccc2c(c1)c(=O)n(C)n2Cc1ccc(F)cc1)C(F)(F)F (centres undefined),16,·,·,·,·,–,–,
CCCCNC(=O)N1CCCC1C(=O)Nc1cccc(OC)c1 (centres undefined),–,·,·,·,·,·,·,
Cc1ccc(-c2nc(C#N)c(NCCN3CCCCC3)o2)cc1,17,–,–,–,–,–,7.2,
COc1ccc2ccccc2c1C1NC(=O)c2ccccc2N1 (centres undefined),16,·,·,·,·,–,6.6,
Nc1nc2ccccc2cc1S(=O)(=O)c1ccccc1,13,–,–,–,–,–,10,
Cc1oc2c(c(C)cc3oc(=O)c(CC(=O)N[C@@H](C)C(=O)O)c(C)c32)c1C,–,·,–,–,·,·,·,
Cn1c(=O)c2cc(NC(=O)CC(C)(C)C)ccc2n1-c1ccccc1F,15,·,·,·,·,–,–,
CCCC(NC(=O)Cc1c(C)c2c(cc(C)c3c(C)coc32)oc1=O)C(=O)O (centres undefined),26,·,–,–,·,–,–,
COc1ccc(-c2cn3cccnc3n2)cc1NS(=O)(=O)c1ccccc1,16,–,–,–,–,–,5.2,
